Results pooled from the literature.
Target: BMP-2-inducible protein kinase (BMP2K, Homo sapiens, UniProt Q9NSY1)

With `N#CC1(c2ccccn2)CCN(Cc2cc(C(=O)N3CCCC3)c(=O)n3ccccc23)CC1` the remaining binding was 92% (cell-free assay, competition with immobilised ligand; 1 µM).
The remaining activity of `NS(=O)(=O)c1ccc(CNc2ccnc(Nc3cccc(CN4CCOCC4)c3)n2)cc1` is reported as 51% (enzyme activity, inhibitor, radiometric; 1 µM).
`Cn1nc(C(=O)NCc2ccc(C(=O)O)cc2)cc1-c1ccc2[nH]ccc2c1` gave a remaining binding of 82% (cell-free assay, competition with immobilised ligand; 0.1 µM).
With `CN1CCc2cc(Nc3ncc(C4CC4)c(NCCCNC(=O)C4CCC4)n3)ccc2C1` the remaining activity was 3% (enzyme activity, inhibitor, radiometric; 1 µM).
`CN(CCCC(F)(F)F)c1nccc(-c2cnn3ncccc23)n1` has a remaining binding of 100% (binding; 1 µM).
With `Cn1c2c(Cl)c(Cl)ccc2c2cc[nH]c(=O)c21` the ΔTm was over 8 °C (thermal stability, DSF; 10 µM).
With `Cc1ccc(C(=O)Nc2ccc(CN3CCN(C)CC3)c(C(F)(F)F)c2)cc1C#Cc1cnc2cccnn12` the remaining activity was 95% (enzyme activity, inhibitor; 23.5 nM).
For `Cc1ccc(C(=O)NCc2ccsc2)cc1C#Cc1cn(C(C)C)c2ncnc(N)c12`, the activity vs control was 128% (enzyme activity, inhibitor; 1 µM).
`Cc1nn(CC(F)(F)F)cc1Nc1ncc(C2CC2)c(NCc2ccc(S(N)(=O)=O)cc2)n1` gave a remaining activity of 94% (enzyme activity, inhibitor, radiometric; 1 µM).
The remaining signal of `Nc1ncnc2occ(-c3ccc(NC(=O)Nc4cc(C(F)(F)F)ccc4F)cc3)c12` is reported as 59% (cell-free assay, inhibitor; 20 µM).
